Results: ChEMBL document CHEMBL1127046, “Antitumor agents. 3. Synthesis and biological activity of 4 beta-alkyl derivatives containing hydroxy, amino, and amido groups of 4'-O-demethyl-4-desoxypodophyllotoxin as antitumor agents” (J Med Chem, 1993)
≈ marks a conversion by molar mass, not a printed value.

What was measured:
ACHN = experiment: Inhibition of growth of renal cancer ACHN cell line; format: functional; conditions: Homo sapiens, read-out: ED50 (the source's name)
In short: (§1)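 Human tumour cell lines plated and grown 24 h in a CO2 incubator, then exposed to compound for 96 or 4 h. Cells counted by hemocytometer. IC50 is the concentration giving 50% reduction in cell number versus untreated control.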

[1] = Inhibition of growth of colon carcinoma COLO 2-1 cell line; format: functional; conditions: Homo sapiens, read-out: ED50 (the source's name)
In short: (§2)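 Cells were seeded and cultured for 24 h, then exposed to drug for 96 or 4 h. Cells were counted by hemocytometer. IC50 is the concentration giving a 50% reduction in cell number relative to control.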

COLO 320DM [2] = experiment: Inhibition of growth of colon cancer COLO 320DM cell line; format: functional; conditions: Homo sapiens, read-out: ED50 (the source's name); in short: as §2
Homo sapiens = species on record: Homo sapiens; experiment: Inhibition of growth of hepatoma HLE cell line; format: functional; conditions: read-out: ED50 (the source's name); in short: as §2
[3] = Inhibition of growth of renal cancer G-402 cell line; format: functional; conditions: Homo sapiens, read-out: ED50 (the source's name); in short: as §1
[4] = Inhibition of growth of hepatoma HLF cell line; format: functional; conditions: Homo sapiens, read-out: ED50 (the source's name); in short: as §2
[5] = test system: Lewis lung carcinoma cell line; experiment: Increased life span at the lewis lung dose of 0.77 (mg/kg/day); format: functional, Mus musculus
[6] = test system: Lewis lung carcinoma cell line; experiment: Increased life span at the lewis lung dose of 1.3 (mg/kg/day); format: functional, Mus musculus
[7] = test system: Lewis lung carcinoma cell line; experiment: Increased life span at the lewis lung dose of 2.3 (mg/kg/day); format: functional, Mus musculus
[8] = test system: Lewis lung carcinoma cell line; experiment: Increased life span at the lewis lung dose of 4 (mg/kg/day); format: functional, Mus musculus
[9] = test system: Lewis lung carcinoma cell line; experiment: Increased life span at the lewis lung dose of 7 (mg/kg/day); format: functional, Mus musculus
[10] = test system: Lewis lung carcinoma cell line; experiment: Mean body weight change after inoculation of 3.2 x 10 e 5 cells iv and administration of compounds iv from days 1-5 at the dose of 0.77 (mg/kg/day); format: functional, Mus musculus
In short: (§3)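 Male BDF1 mice (5 weeks) given 3.2 x 10^5 Lewis lung carcinoma cells iv on day 0, then dosed iv on days 1–5. Seven mice per group, 14 controls. Mean body weight change (g) taken from day 0 to day 6.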

[11] = test system: Lewis lung carcinoma cell line; experiment: Mean body weight change after inoculation of 3.2 x 10 e 5 cells iv and administration of compounds iv from days 1-5 at the dose of 1.3 (mg/kg/day); format: functional, Mus musculus; in short: as §3
[12] = test system: Lewis lung carcinoma cell line; experiment: Mean body weight change after inoculation of 3.2 x 10 e 5 cells iv and administration of compounds iv from days 1-5 at the dose of 2.3 (mg/kg/day); format: functional, Mus musculus; in short: as §3
[13] = test system: Lewis lung carcinoma cell line; experiment: Mean body weight change after inoculation of 3.2 x 10 e 5 cells iv and administration of compounds iv from days 1-5 at the dose of 4 (mg/kg/day); format: functional, Mus musculus; in short: as §3
[14] = test system: Lewis lung carcinoma cell line; experiment: Mean body weight change after inoculation of 3.2 x 10 e 5 cells iv and administration of compounds iv from days 1-5 at the dose of 7 (mg/kg/day); format: functional, Mus musculus; in short: as §3
P388 [15] = experiment: Antitumor activity in vivo expressed as the percentage increase in life span at the P388 dose of 1..3 (mg/kg/day); format: functional, Mus musculus
In short: (§4)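 P388 leukaemia, 1 × 10^6 cells given sc to male CDF1 mice (5 weeks old) on day 0. Drug was dosed iv on days 1–5 in saline with 3.5% DMSO and 6.5% Tween 80. Groups had 7 mice; controls had 10. ILS was calculated from mean survival time of treated versus control mice, excluding 30-day survivors.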

P388 [16] = experiment: Antitumor activity in vivo expressed as the percentage increase in life span at the P388 dose of 2.3 (mg/kg/day); format: functional, Mus musculus; in short: as §4
P388 [17] = experiment: Antitumor activity in vivo expressed as the percentage increase in life span at the P388 dose of 4 (mg/kg/day); format: functional, Mus musculus; in short: as §4
[18] = Inhibition of growth of lung non-small cell carcinoma PC-7 cell line; format: functional; conditions: Homo sapiens, read-out: ED50 (the source's name); in short: as §2
[19] = Inhibition of growth of lung small cell carcinoma RERF-LC-MA cell line; format: functional; conditions: Homo sapiens; read-out: ED50 (the source's name); in short: as §2
SBC-3 = experiment: Inhibition of growth of lung small cell carcinoma SBC-3 cell line; format: functional; conditions: Homo sapiens, read-out: ED50 (the source's name); in short: as §1
[20] = Inhibition of DNA topoisomerase II from rat liver measured as 50% reduction in the amount of minicircle DNA relative to the control
Tubulin = Tubulin (Bos taurus, UniProt Q6B856+Q862L2+Q862F3); experiment: Drug concentration needed to produce a 50% reduction of bovine brain tubulin polymerization relative to the control
[21] = test system: Lewis lung carcinoma cell line; experiment: Percentage inhibition of tumor growth at the lewis lung dose of 7 (mg/kg/ day); format: functional, Mus musculus
In short: (§5)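 Lewis lung carcinoma fragments (2 mm3) implanted sc into male BDF1 mice (5 weeks) on day 0. Compound given iv on days 4–8, in saline or saline with 3.5% DMSO and 6.5% Tween 80. Seven mice per group, 10 controls. Percent inhibition from mean tumour weight versus control on day 17; p<0.05, 0.01 or 0.001 versus control.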

Mus musculus = experiment: The number of mice survived for 30 days at the dose of 5 (mg/kg/day); format: functional
A549 [22] = experiment: Inhibition of growth lung non-small cell carcinoma A-549 cell line; format: functional; conditions: Homo sapiens, read-out: ED50 (the source's name); in short: as §2
[23] = test system: Lewis lung carcinoma cell line; experiment: Percentage inhibition of tumor growth at the lewis lung dose of 4 (mg/kg/ day); format: functional, Mus musculus; in short: as §5
A549 [24] = experiment: Inhibition of growth of lung non-small cell carcinoma A-549 cell line; format: functional; conditions: Homo sapiens, read-out: ED50 (the source's name); in short: as §2
COLO 320DM [25] = experiment: Inhibition of growth of colon carcinoma COLO 320DM; format: functional; conditions: Homo sapiens, read-out: ED50 (the source's name); in short: as §2
L1210 [26] = experiment: The number of mice survived for 30 days; format: functional, Mus musculus
L1210 [27] = experiment: Antitumor activity in vivo expressed as the percentage increase in life span at the dose of 10 (mg/kg/day); format: functional, Mus musculus
[28] = test system: Lewis lung carcinoma cell line; experiment: Antitumor activity in vivo expressed as the percentage increase in life span at the dose of 4 (mg/kg/day); (p<0.001); format: functional, Mus musculus
[29] = test system: Lewis lung carcinoma cell line; experiment: Antitumor activity in vivo expressed as the percentage increase in life span at the dose of 7 (mg/kg/day); (p<0.001); format: functional, Mus musculus
[30] = test system: Lewis lung carcinoma cell line; experiment: Antitumor activity in vivo expressed as the percentage increase in life span at the dose of 12 (mg/kg/day); (p<0.001); format: functional, Mus musculus
[31] = test system: Lewis lung carcinoma cell line; experiment: Antitumor activity in vivo expressed as the percentage increase in life span at the dose of 2.32 (mg/kg/day); (p<0.005); format: functional, Mus musculus
[32] = test system: Lewis lung carcinoma cell line; experiment: Antitumor activity in vivo expressed as the percentage increase in life span at the dose of 21 (mg/kg/day); (p<0.005); format: functional, Mus musculus
[33] = test system: Lewis lung carcinoma cell line; experiment: Mean body weight change at the dose of 7 (mg/kg/day); format: functional, Mus musculus; in short: as §3
[34] = test system: Lewis lung carcinoma cell line; experiment: Mean body weight change at the dose of 12 (mg/kg/day); format: functional, Mus musculus; in short: as §3
[35] = test system: Lewis lung carcinoma cell line; experiment: Mean body weight change at the dose of 2.3 (mg/kg/day); format: functional, Mus musculus; in short: as §3
[36] = test system: Lewis lung carcinoma cell line; experiment: Mean body weight change at the dose of 21 (mg/kg/day); format: functional, Mus musculus; in short: as §3
[37] = test system: Lewis lung carcinoma cell line; experiment: Mean body weight change at the dose of 4 (mg/kg/day); format: functional, Mus musculus; in short: as §3
P388 [38] = experiment: Cytotoxicity against P388 leukemia; format: functional, cell-based; conditions: Mus musculus
P388 [39] = experiment: Increased life span at the P388 dose of 4 (mg/kg/day); format: functional, Mus musculus; in short: as §4
P388 [40] = experiment: Increased life span at the P388 dose of 7 (mg/kg/day); format: functional, Mus musculus; in short: as §4
[41] = test system: Lewis lung carcinoma cell line; experiment: Percentage inhibition of tumor growth at the lewis lung dose of 12 (mg/kg/ day); (p<0.01); format: functional, Mus musculus; in short: as §5
[42] = test system: Lewis lung carcinoma cell line; experiment: Percentage inhibition of tumor growth at the lewis lung dose of 7 (mg/kg/day); (p<0.05); format: functional, Mus musculus; in short: as §5
P388 [43] = experiment: Increased life span at the P388 dose of 2.3 (mg/kg/day); format: functional, Mus musculus; in short: as §4
L1210 [44] = experiment: The number of mice survived for 30 days at the dose of 20 (mg/kg/day); format: functional, Mus musculus
L1210 [45] = experiment: Antitumor activity in vivo expressed as the percentage increase in life span at the dose of 20 (mg/kg/day); format: functional, Mus musculus

COc1cc([C@@H]2c3cc4c(cc3[C@@H](CCN(C)CCN3CCCCC3)C3COC(=O)[C@@H]32)OCO4)cc(OC)c1O.Cl.Cl (some centres not stated)
EC50 (ACHN): 2.7 µg/mL | EC50 [1]: 29 µg/mL | EC50 (COLO 320DM [2]): 3.2 µg/mL | EC50 (Homo sapiens): 0.36 µg/mL | EC50 [3]: 0.35 µg/mL | EC50 [4]: 4 µg/mL | ILS max [5]: 20% | ILS max [6]: 14% | ILS max [7]: 75% | ILS max [8]: 108% | ILS max [9]: 55% | bwc [10]: 0.7 g | bwc [11]: 0.1 g | bwc [12]: -0.6 g | bwc [13]: -1 g | bwc [14]: -3.5 g | ILS max (P388 [15]): 131% | ILS max (P388 [16]): 165% | ILS max (P388 [17]): 259% | EC50 [18]: 4.4 µg/mL | EC50 [19]: 27 µg/mL | EC50 (SBC-3): 0.54 µg/mL | IC50 [20]: 60.9 µM | IC50 (Tubulin): > 167 µM | Inhibition [21]: 97% | Survivors (Mus musculus): 6 | EC50 (A549 [22]): 1.8 µg/mL | Inhibition [23]: 72%

COc1cc([C@@H]2c3cc4c(cc3[C@@H](O[C@@H]3O[C@@H]5CO[C@@H](C)O[C@H]5[C@H](O)[C@H]3O)[C@H]3COC(=O)[C@H]23)OCO4)cc(OC)c1O [ETOPOSIDE]
EC50 (ACHN): 13 µg/mL (≈ 22.1 µM) | EC50 (A549 [24]): 2.9 µg/mL (≈ 4.93 µM) | EC50 [1]: 59 µg/mL (≈ 100 µM) | EC50 (COLO 320DM [25]): 14 µg/mL (≈ 23.8 µM) | EC50 (Homo sapiens): 1.5 µg/mL (≈ 2.55 µM) | EC50 [3]: 4.8 µg/mL (≈ 8.16 µM) | EC50 [4]: 19 µg/mL (≈ 32.3 µM) | Survivors (L1210 [26]): 3 | ILS max (L1210 [27]): 102% | ILS max [28]: 24% | ILS max [29]: 21% | ILS max [30]: 81% | ILS max [31]: 17% | ILS max [32]: 91% | bwc [33]: -0.8 g | bwc [34]: -2.6 g | bwc [35]: 0 g | bwc [36]: -3.8 g | bwc [37]: -0.4 g | IC50 (P388 [38]): 0.01 µM | ILS max (P388 [39]): 196% | ILS max (P388 [40]): 226% | EC50 [18]: 35 µg/mL (≈ 59.5 µM) | EC50 [19]: > 59 µg/mL | EC50 (SBC-3): 1.6 µg/mL (≈ 2.72 µM) | IC50 [20]: 59.2 µM | Inhibition [41]: 60% | Inhibition [42]: 39% | ILS max (P388 [43]): 151%

CCCCCCN(C)CC[C@@H]1c2cc3c(cc2[C@@H](c2cc(OC)c(O)c(OC)c2)[C@H]2C(=O)OCC12)OCO3.Cl (some centres not stated)
Survivors (L1210 [44]): 6 | IC50 (P388 [38]): 0.019 µM | IC50 [20]: 61.4 µM | IC50 (Tubulin): > 167 µM | ILS max (L1210 [45]): 106%
